Test results from ChEMBL document CHEMBL3124793, “Discovery of spirofused piperazine and diazepane amides as selective histamine-3 antagonists with in vivo efficacy in a mouse model of cognition” (J Med Chem, 2014).
Calls of active or inactive are those of the source.

How the values were obtained:
[1] = Apparent permeability from apical to basolateral side in MDCK cells; type: ADME, cell-based, Canis lupus familiaris; conditions: dog
Outline: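 MDCK monolayers; A-to-B Papp in 1 × 10⁻⁶ cm/s; efflux taken as ratio of A-to-B Papp over B-to-A Papp.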

[2] = target: Histamine H4 receptor (Homo sapiens) (UniProt Q9H3N8); experiment: Activity at histamine H4 receptor (unknown origin) at 10 uM relative to control
Chain of Histamine H4 receptor (Homo sapiens) (Q9H3N8 whole entry): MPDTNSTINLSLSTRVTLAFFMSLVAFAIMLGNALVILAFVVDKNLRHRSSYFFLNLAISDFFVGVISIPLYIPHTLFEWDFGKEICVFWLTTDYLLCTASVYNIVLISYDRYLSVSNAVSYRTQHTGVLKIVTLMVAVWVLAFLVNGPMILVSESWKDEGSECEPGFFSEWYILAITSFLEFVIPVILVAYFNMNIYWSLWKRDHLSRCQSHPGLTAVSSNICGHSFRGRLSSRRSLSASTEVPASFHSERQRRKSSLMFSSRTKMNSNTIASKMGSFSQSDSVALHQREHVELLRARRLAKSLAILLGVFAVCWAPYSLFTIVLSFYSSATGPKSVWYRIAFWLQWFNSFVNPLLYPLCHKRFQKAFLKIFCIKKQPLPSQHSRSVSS
Outline: (§1)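 Single-concentration binding at 10 μM against a panel of off-targets, run by an outside testing laboratory; activity judged against each assay's defined criteria.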

Homo sapiens [3] = organism: Homo sapiens; experiment: Activity at nicotinic acetylcholine receptor (unknown origin) at 10 uM relative to control; outline: as §1
[4] = Intrinsic clearance in human liver microsomes; type: ADME; conditions: read-out: CLH
Outline: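 Human liver microsomal clearance, expressed as μL/min/mg.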

Homo sapiens [5] = organism: Homo sapiens; experiment: Activity at GABA receptor (unknown origin) at 10 uM relative to control; outline: as §1
[6] = target: Histamine H1 receptor (Homo sapiens) (UniProt P35367); experiment: Activity at histamine H1 receptor (unknown origin) at 10 uM relative to control; outline: as §1
Chain of Histamine H1 receptor (Homo sapiens) (P35367 whole entry): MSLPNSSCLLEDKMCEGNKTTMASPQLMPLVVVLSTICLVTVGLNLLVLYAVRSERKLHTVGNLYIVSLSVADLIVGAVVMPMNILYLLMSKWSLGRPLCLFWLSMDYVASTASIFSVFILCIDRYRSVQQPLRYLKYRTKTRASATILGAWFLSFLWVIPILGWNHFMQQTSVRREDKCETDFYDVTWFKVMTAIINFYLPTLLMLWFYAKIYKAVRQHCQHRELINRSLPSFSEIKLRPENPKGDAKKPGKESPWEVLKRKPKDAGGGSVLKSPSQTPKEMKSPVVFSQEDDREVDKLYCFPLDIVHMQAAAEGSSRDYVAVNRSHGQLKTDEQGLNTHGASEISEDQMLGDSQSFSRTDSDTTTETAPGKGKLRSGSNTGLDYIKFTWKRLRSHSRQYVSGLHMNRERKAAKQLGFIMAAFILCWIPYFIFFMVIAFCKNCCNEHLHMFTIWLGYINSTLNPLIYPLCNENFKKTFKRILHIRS

[7] = target: T1, 5-hydroxytryptamine receptor 1A (Homo sapiens) (UniProt P08908); experiment: Activity at 5-HT1A receptor (unknown origin) at 10 uM relative to control; outline: as §1
T1 sequence (whole entry): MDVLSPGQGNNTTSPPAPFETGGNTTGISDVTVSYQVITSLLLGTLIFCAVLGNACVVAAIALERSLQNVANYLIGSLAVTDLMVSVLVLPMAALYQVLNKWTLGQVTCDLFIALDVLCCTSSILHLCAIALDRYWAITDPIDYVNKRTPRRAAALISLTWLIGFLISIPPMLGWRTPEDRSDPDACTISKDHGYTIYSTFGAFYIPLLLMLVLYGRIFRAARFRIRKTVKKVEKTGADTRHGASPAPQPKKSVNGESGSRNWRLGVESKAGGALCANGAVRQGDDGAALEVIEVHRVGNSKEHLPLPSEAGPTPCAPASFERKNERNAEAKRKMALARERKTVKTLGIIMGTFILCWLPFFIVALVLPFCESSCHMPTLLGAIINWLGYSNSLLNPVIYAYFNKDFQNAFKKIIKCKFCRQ

[8] = target: Phosphodiesterase 4 (Homo sapiens) (UniProt P27815+Q08499+Q07343+Q08493); experiment: Activity at PDE4 (unknown origin) at 10 uM relative to control; type: protein assay; outline: as §1
Rattus norvegicus [9] = experiment: […] clearance in rat at 2.4 umol/kg, iv; type: ADME, organism-based; conditions: in vivo
Outline: (§2)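 IV dosing in male fasted rats, doses in μmol/kg; mean Vss, half-life and clearance derived; number of rats per compound reported.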

[10] = Percentage unbound in human plasma; type: ADME, cell-free
Outline: (§3)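 Plasma protein binding in human or rat plasma, expressed as percent free.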

[11] = Equilibrium solubility of the compound at pH 7.4; type: physicochemical; conditions: buffer
[12] = Half life in rat at 2.4 umol/kg, iv; type: ADME, organism-based; conditions: in vivo; outline: as §2
[13] = Volume of distribution at steady state in rat at 2.4 umol/kg, iv; type: ADME, organism-based; conditions: in vivo, read-out: Vdss; outline: as §2
Histamine H3 receptor [14] = target: T2, Histamine H3 receptor (Homo sapiens, UniProt Q9Y5N1); experiment: Antagonist activity at human histamine H3 receptor long form expressed in CHOK1 cells assessed as inhibition of R-alpha-methylhistamine-induced [35S]GTPgammaS binding after 3 hrs by scintillation proximity assay; type: functional, cell-based, CHO-K1
T2 sequence (Q9Y5N1 whole entry): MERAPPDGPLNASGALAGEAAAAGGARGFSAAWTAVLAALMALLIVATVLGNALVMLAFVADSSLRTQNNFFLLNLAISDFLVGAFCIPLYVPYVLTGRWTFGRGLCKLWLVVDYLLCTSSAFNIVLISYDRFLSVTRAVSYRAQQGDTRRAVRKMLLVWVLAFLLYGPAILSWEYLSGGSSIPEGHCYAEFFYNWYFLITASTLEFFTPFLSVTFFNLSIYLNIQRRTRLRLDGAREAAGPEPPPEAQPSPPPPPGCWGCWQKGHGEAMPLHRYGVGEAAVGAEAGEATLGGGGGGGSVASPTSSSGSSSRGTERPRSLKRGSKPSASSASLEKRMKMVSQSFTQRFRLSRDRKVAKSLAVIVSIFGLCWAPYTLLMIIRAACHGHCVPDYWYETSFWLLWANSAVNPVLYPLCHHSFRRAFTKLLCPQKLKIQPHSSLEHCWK
Outline: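 Membranes from CHO-K1 cells stably expressing human H3R long form (445 aa) incubated 3 h with test compound, 25 nM R-α-methylhistamine, 10 μM GDP, 0.2 nM [35S]GTPγS and WGA PVT SPA beads; bead-bound [35S]GTPγS counted by scintillation. Average of n > 2, standard error <20%.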

[15] = Intrinsic clearance in rat liver microsomes; type: ADME; conditions: read-out: CLH
[16] = target: D(2) dopamine receptor (Homo sapiens) (UniProt P14416); experiment: Activity at dopamine D2 receptor (unknown origin) at 10 uM relative to control; outline: as §1
Chain of D(2) dopamine receptor (Homo sapiens) (P14416 whole entry): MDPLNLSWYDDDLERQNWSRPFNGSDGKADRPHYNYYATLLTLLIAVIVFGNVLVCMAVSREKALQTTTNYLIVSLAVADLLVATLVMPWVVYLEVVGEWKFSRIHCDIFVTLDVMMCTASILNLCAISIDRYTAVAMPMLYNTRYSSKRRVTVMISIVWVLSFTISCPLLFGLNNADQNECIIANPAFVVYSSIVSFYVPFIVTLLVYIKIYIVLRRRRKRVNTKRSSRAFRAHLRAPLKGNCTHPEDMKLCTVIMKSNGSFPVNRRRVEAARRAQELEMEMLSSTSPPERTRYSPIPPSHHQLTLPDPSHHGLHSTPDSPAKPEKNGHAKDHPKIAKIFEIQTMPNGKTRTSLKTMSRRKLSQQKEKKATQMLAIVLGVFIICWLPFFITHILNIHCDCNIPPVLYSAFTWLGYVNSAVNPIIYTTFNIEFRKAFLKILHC

[17] = target: T3, Muscarinic acetylcholine receptor M2 (Homo sapiens) (UniProt P08172); experiment: Activity at muscarinic M2 receptor (unknown origin) at 10 uM relative to control; outline: as §1
T3 sequence (whole entry): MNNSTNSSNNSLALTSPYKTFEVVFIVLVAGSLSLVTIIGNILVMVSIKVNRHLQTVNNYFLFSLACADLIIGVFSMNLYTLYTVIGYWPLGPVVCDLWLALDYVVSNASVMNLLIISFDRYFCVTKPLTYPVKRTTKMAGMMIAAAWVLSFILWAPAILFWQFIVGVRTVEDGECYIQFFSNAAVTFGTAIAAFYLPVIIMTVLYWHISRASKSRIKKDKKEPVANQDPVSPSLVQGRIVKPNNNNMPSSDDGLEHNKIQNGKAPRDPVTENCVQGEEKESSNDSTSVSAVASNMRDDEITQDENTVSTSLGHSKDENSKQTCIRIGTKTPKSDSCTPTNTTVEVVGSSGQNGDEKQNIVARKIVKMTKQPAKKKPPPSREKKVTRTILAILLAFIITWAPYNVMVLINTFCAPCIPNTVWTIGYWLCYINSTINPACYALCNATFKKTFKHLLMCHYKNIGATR

[18] = target: Sodium-dependent noradrenaline transporter (Homo sapiens) (UniProt P23975); experiment: Activity at NET (unknown origin) at 10 uM relative to control; outline: as §1
Chain of Sodium-dependent noradrenaline transporter (Homo sapiens) (P23975 whole entry): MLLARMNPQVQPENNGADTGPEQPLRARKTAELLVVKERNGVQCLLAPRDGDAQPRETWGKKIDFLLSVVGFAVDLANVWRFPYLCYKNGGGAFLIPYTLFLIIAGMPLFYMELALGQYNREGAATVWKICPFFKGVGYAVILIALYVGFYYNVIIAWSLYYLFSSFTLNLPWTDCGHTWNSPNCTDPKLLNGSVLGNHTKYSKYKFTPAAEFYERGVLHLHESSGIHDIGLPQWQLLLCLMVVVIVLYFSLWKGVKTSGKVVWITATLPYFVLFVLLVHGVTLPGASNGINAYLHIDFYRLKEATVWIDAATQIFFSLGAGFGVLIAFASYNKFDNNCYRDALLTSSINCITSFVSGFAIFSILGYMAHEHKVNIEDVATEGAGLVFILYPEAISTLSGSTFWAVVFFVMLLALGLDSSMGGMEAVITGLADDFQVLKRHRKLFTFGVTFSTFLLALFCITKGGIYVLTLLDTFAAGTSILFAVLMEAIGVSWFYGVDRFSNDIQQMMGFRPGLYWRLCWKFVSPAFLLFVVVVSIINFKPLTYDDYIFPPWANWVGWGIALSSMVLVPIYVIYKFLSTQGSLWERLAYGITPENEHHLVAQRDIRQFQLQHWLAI

[19] = target: Adenosine receptor A2a (Homo sapiens) (UniProt P29274); experiment: Activity at adenosine A2a receptor (unknown origin) at 10 uM relative to control; outline: as §1
Chain of Adenosine receptor A2a (Homo sapiens) (P29274 whole entry): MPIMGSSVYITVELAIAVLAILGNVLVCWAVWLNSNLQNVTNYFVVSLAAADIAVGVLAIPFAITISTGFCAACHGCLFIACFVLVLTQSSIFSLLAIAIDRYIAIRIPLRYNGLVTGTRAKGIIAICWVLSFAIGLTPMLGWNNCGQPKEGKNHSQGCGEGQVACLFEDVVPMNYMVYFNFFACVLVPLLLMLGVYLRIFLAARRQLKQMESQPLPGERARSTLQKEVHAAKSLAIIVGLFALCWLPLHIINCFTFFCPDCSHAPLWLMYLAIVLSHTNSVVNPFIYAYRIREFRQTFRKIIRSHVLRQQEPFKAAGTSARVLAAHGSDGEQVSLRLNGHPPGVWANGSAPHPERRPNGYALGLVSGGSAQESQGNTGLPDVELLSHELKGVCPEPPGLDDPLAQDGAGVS

Brain = experiment: Drug uptake in Sprague-Dawley rat brain at 3 umol/kg, iv after 1 hr; type: ADME, organism-based; conditions: in vivo
Outline: (§4)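 3 μmol/kg IV; plasma, brain and CSF sampled at 1 h, n = 4; brain not corrected for ~2–3% vascular contamination; nonspecific binding during CSF sampling not evaluated; mean with standard deviation.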

[20] = target: Histamine H2 receptor (Homo sapiens) (UniProt P25021); experiment: Activity at histamine H2 receptor (unknown origin) at 10 uM relative to control; outline: as §1
Chain of Histamine H2 receptor (Homo sapiens) (P25021 whole entry): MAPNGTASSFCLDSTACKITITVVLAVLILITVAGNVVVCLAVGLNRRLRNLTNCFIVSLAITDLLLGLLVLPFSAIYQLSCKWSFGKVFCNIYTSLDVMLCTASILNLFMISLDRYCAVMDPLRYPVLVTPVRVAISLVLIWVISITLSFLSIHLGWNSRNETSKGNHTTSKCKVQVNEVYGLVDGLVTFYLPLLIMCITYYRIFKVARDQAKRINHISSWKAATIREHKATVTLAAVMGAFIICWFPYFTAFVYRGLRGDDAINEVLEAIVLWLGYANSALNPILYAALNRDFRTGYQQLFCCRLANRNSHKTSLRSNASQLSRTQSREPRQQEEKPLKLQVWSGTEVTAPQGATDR

Salmonella typhimurium = experiment: Genotoxicity in Salmonella typhimurium by Ames test; type: toxicity, organism-based; conditions: salmonella enterica subsp. enterica serovar typhimurium
[21] = Plasma concentration in Sprague-Dawley rat at 3 umol/kg, iv after 1 hr; type: ADME, organism-based; outline: as §4
Mus musculus = experiment: Cognitive enhancing effect in CF-1 mouse at 1 to 10 mg/kg, sc administered 60 mins prior to acquisition phase by novel object exploration test; type: functional, organism-based
Outline: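 Male CF-1 mice given 1, 3 or 10 mg/kg s.c. 60 min before acquisition with two identical objects; one object then swapped for a novel one; mice re-tested 15 min later. Novel/familiar interaction ratio (50% = no preference) from manual scoring; mean ± SD; ANOVA with Newman–Keuls post hoc.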

[22] = Octanol-water partition coefficient, log D of the compound by shake flask HPLC analysis; type: physicochemical
Outline: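 logD between octanol and water by shake-flask with HPLC analysis.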

[23] = Plasma clearance in Sprague-Dawley rat; type: ADME, organism-based; conditions: read-out: AUC
[24] = Drug uptake in Sprague-Dawley rat CSF at 3 umol/kg, iv after 1 hr; type: ADME, organism-based, Cerebrospinal fluid; conditions: read-out: Drug uptake; outline: as §4
[25] = Cmax in Sprague-Dawley rat 3 umol/kg, po; type: ADME, organism-based; parameters: dose 3 umol/kg, route oral; conditions: in vivo
Rattus norvegicus [26] = experiment: […] clearance in rat at 3 umol/kg, iv; type: ADME, organism-based; conditions: in vivo; outline: as §2
[27] = Apparent half life in Sprague-Dawley rat; type: ADME, organism-based; conditions: in vivo, read-out: t1/2(app) (converted)
[28] = Drug recovery in Sprague-Dawley rat urine at 3 umol/kg, iv after 24 hrs; type: ADME, organism-based; conditions: read-out: Drug recovery
[29] = Induction of phospholipidosis in mouse I-13.35 cells by EthD-2 staining-based assay; type: cell-based
[30] = Percentage unbound in rat plasma; type: ADME, cell-free; outline: as §3
[31] = Volume of distribution at steady state in rat at 3 umol/kg, iv; type: ADME, organism-based; conditions: in vivo, read-out: Vdss
Outline: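 Male fasted rats given a single IV dose. Volume of distribution taken as the mean from plasma sampling after the IV dose. Animals per compound: 1 to 7.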

Histamine H3 receptor [32] = target: T2, Histamine H3 receptor; experiment: Displacement of [3H]-N-alpha-methylhistamine from human histamine H3 receptor expressed in CHOK1 cells after 1.5 hrs by scintillation proximity assay; type: cell-based, CHO-K1
Outline: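 Human H3R-CHO-K1 membranes incubated 1.5 h with test compound and [3H]-N-α-methylhistamine in SPA format; nonspecific binding defined with 10 μM imetit; bead-bound radioligand counted. Average of n > 2, standard error <50%.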

[33] = Half life in rat at 3 umol/kg, iv; type: ADME, organism-based; conditions: in vivo; outline: as §2
[34] = Oral bioavailability in Sprague-Dawley rat 3 umol/kg; type: ADME, organism-based; conditions: in vivo
Rattus norvegicus [35] = organism: Rattus norvegicus; experiment: Inhibition of rat sigma-2 receptor at 10 uM relative to control
Outline: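 Radioligand binding screen within a 144-receptor secondary pharmacology panel, run at a single 10 μM test concentration. The response is expressed as percent activity. Activity was judged against each assay's own defined criteria.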

[36] = Tmax in Sprague-Dawley rat 3 umol/kg, po; type: ADME, organism-based; conditions: in vivo

SMILES	Papp A→B [1] [×10⁻⁶ cm/s]	Activity [2] [%]	Activity (Homo sapiens [3]) [%]	microsomal CLint [4] [µL/min/mg]	Activity (Homo sapiens [5]) [%]	Activity [6] [%]	Activity [7] [%]	Activity [8] [%]	solubility thermodynamic [11] [µM]	IC50 (Histamine H3 receptor [14]) [nM]	microsomal CLint [15] [µL/min/mg]	Activity [16] [%]	Activity [17] [%]	Activity [18] [%]	Activity [19] [%]	other results
O=C(C1CC2(CCN(C3CCOCC3)CC2)C1)N1CCN(C2CCC2)CC1	5.1	> 10	> 10	< 4	> 10	> 10	> 10	> 10	> 500	1.9	< 4	> 10	> 10	> 10	> 10	CL (Rattus norvegicus [9]): 81.2 mL/min/kg; fraction unbound [10]: 0.51; half-life [12]: 14.2 h; Vd [13]: 74 L/kg
CC(C)N1CCN(C(=O)[C@H]2CC23CCN(C2CCOCC2)CC3)CC1	13	> 10	> 10	< 4	> 10	> 10	> 10	> 10	> 500	8.3	7	> 10	> 10	> 10	> 10	Drug uptake (Brain): 540 nmol/kg; Activity [20]: > 10%; Activity (Salmonella typhimurium): Non-toxic; concentration at 1 h [21]: 180 nM; Activity (Mus musculus): Active; logD [22]: -0.26; clearance [23]: 53 mL/min/kg; concentration at 1 h [24]: 34 nM; Cmax [25]: 71 nM; CL (Rattus norvegicus [26]): 16.4 mL/min/kg; half-life [27]: 15 h; dose excreted at 24 h [28]: 14%; EC50 [29]: > 300000 nM; fraction unbound [30]: 0.87; Vd [31]: 34.6 L/kg; Ki (Histamine H3 receptor [32]): 0.8 nM; half-life [33]: 25.3 h; bioavailability [34]: 99%; inhibition (Rattus norvegicus [35]): 62%; Tmax [36]: 6 h
